These results are taken from ChEMBL document CHEMBL2417449, “Discovery of the first inhibitors of bacterial enzyme D-aspartate ligase from Enterococcus faecium (Aslfm)” (Eur J Med Chem, 2013).

One may read the MIC as the least concentration at which growth counts as inhibited. In general, Ki refers to the equilibrium dissociation constant of an inhibitor or competing ligand from its target. A higher Ki goes with weaker binding.

Test [1] has as its system Enterococcus faecium. As to the kind of experiment: Antimicrobial activity against Enterococcus faecium D344R at 160 ug after 18 hrs by disk diffusion method. Background: In agar diffusion tests the substance spreads into inoculated agar from a disc or well.
Test [2] has as its system Enterococcus faecium. As to the kind of experiment: Inhibition of purified Enterococcus faecium D359 His-tagged Aslfm assessed as residual activity preincubated at 250 uM for 2 mins prior to reaction initiation measured after 10 mins by UV/VIS spectrophotometry. The method, boiled down: (§1)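 His-tagged Aslfm in 100 mM Tris-HCl pH 8.0, 50 mM MgCl2, 2 mM phosphoenolpyruvate, 0.16 mM NADH, 1 mM ATP, 1 mM D-Asp, 0.005% Triton X-114, with pyruvate kinase and lactate dehydrogenase. Compound in DMSO was preincubated 2 min at 37 °C, and the reaction was started with 0.3 mM UM5K. A340 was followed for 10 min. Duplicates; residual activity is relative to DMSO controls.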

The subject of test [3] is Enterococcus faecium. Put plainly: Antimicrobial activity against Enterococcus faecium D344R after 18 hrs by macrodilution method.
The subject of test [4] is Enterococcus faecium. Put plainly: Inhibition of purified Enterococcus faecium D359 His-tagged Aslfm assessed as residual activity preincubated at 100 uM for 2 mins prior to reaction initiation measured after 10 mins by UV/VIS spectrophotometry. A digest of the protocol:
as §1

Test [5] is described as follows: Binding affinity to purified Enterococcus faecium D359 His-tagged Aslfm by kinetic study. The following applies: in the assay text read “isothermal titration calorimetry” for “kinetic study”. For orientation: ITC needs no label: the signal is the heat of the interaction.
Test [6] deals with Enterococcus faecium. As to the kind of experiment: Binding affinity to purified Enterococcus faecium D359 His-tagged Aslfm by isothermal titration calorimetry method. A digest of the protocol:
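The ligand (50 µM in buffer with 5% DMSO) was titrated into ~1 µM enzyme (5% DMSO) at 37 °C, 300 rpm, with 5–8 min intervals, to a final ratio of ~12:1. Data were corrected for ligand-into-buffer heats and fitted to a single-binding-site model.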

Test [7] relates to Enterococcus faecium. As to the kind of experiment: Antimicrobial activity against Enterococcus faecium E1636 after 18 hrs by broth microdilution method. Type of test: functional. The conditions noted are these: E1636, 18 h. On the technique in general: Broth dilution looks for growth in wells or tubes with falling amounts of substance.
The subject of test [8] is Enterococcus faecium. Put plainly: Antimicrobial activity against Enterococcus faecium E1679 after 18 hrs by broth microdilution method. The following applies: E1679, 18 h. In kind it is functional.
Test [9] deals with Enterococcus faecalis. As to the kind of experiment: Antimicrobial activity against Enterococcus faecalis ATCC 29212 after 18 hrs by broth microdilution method. Type of test: functional. The following applies: ATCC 29212, 18 h.
Test [10] concerns Enterococcus faecium. Put plainly: Competitive inhibition of purified Enterococcus faecium D359 His-tagged Aslfm preincubated at 1 uM for 2 mins prior to reaction initiation measured after 10 mins by time course assay. A digest of the protocol: (§2)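 Coupled pyruvate kinase–lactate dehydrogenase assay at 37 °C monitored at 340 nm. Starting conditions: 100 µM ATP, 1 mM D-Asp, 300 µM UDP-MurNAc-pentapeptide, 2 mM phosphoenolpyruvate, 105 µM NADH, enzyme 0.75 or 1 µM, up to six inhibitor concentrations. Progress curves over 10–15 min were fitted to a […] mechanism, with enzyme constants fixed and inhibitor constants fitted. Ki was also measured at ATP 50 and 100 µM.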

Test [11] in a line: Inhibition of purified Enterococcus faecium D359 His-tagged Aslfm preincubated for 2 mins prior to reaction initiation measured after 10 mins by UV/VIS spectrophotometry. The method, boiled down:
as §1

The test system of test [12] is Enterococcus faecium. Put plainly: Competitive inhibition of purified Enterococcus faecium D359 His-tagged Aslfm preincubated at 0.75 uM for 2 mins prior to reaction initiation measured after 10 mins by time course assay. A digest of the protocol:
as §2

Test [13] relates to Enterococcus faecium. As to the kind of experiment: Inhibition of purified Enterococcus faecium D359 His-tagged Aslfm assessed as residual activity preincubated at 50 uM for 2 mins prior to reaction initiation measured after 10 mins by UV/VIS spectrophotometry. The method, boiled down: as §1
For test [14], the system named is Enterococcus faecium. As to the kind of experiment: Competitive inhibition of purified Enterococcus faecium D359 His-tagged Aslfm preincubated for 2 mins prior to reaction initiation measured after 10 mins by time course assay. The method, boiled down:
as §2

The structures appear in SMILES notation. Active and inactive are the calls of the source. The calls are words filed in the database; no cut-off is given here.

Take `CC1(C)S[C@@H]2[C@H](NC(=O)[C@H](N)c3ccccc3)C(=O)N2[C@H]1C(=O)O`: the “growth inhibition (GI)” value in [1] is “inactive”.

Consider `Nc1ncc(C(=O)Nc2nc3ccccc3[nH]2)o1`, for which, in test [2], the Activity stood at 90%. Also, the MIC in [3] was more than 200 µg/mL.

For `Nc1nc(NCc2ccc3c(c2)OCO3)c2nc[nH]c2n1`, in test [4], the Activity came out at 84%.

For the compound `OC(c1ccccc1)(c1ccccc1)c1c[nH]cn1`, the Activity in test [4] stood at 100%.

Turning to `Nc1nc(NCc2c(F)cccc2F)c2cn[nH]c2n1`, the Activity in [4] was determined as 88%.

Turning to `Nc1ncc(-c2nnnn2-c2ccccc2)c(-c2ccccc2)n1`, in test [4], the Activity came out at 92%.

On to `CS(=O)(=O)Nc1nc(CC(=O)N(Cc2cccs2)Cc2cccs2)cs1`, for which the Activity in test [4] worked out at 91%.

In the case of `CCCCN(CCCC)C(=O)c1cnc(N)o1`, the Activity in test [2] worked out at 94%. The compound further displayed an MIC in test [3] of more than 200 µg/mL.

In the case of `Nc1nc(NCc2cccnc2Cl)c2cn[nH]c2n1`, in [4], the Activity turned out to be 87%.

Consider `CCN(Cc1ccncc1)C(=O)c1cnc(N)o1`, for which the Activity in test [2] came out at 98%. In test [3], this compound gave an MIC of more than 200 µg/mL.

For the compound `c1ccc(CN(Cc2ccccc2)c2ncnc3[nH]cnc23)cc1`, the Activity in test [4] was found to be 83%.

For `Nc1ncc(C(=O)N(Cc2ccccn2)Cc2ccccn2)o1`, the Activity in test [2] was 74%. In addition, the MIC in [3] is more than 200 µg/mL.

Turning to `COc1ccc(CNc2nc(N)nc3[nH]cnc23)c(OC)c1`, the Activity in test [4] came to 89%.

Turning to `Nc1nc(SCc2c(Cl)cccc2Cl)c2nc[nH]c2n1`, the Ki in [5] is 5 µM; in test [11], 3.2 µM. This compound also gave a Kb in test [6] of 2 ×10⁵ /M. For the same compound, the MIC in test [7], in test [8] and in test [9] was more than 64 µg/mL in each case. Moreover, the inhibition result in [10] is “Active”. For the same compound, in [4], the Activity came to 47%.

Consider `Nc1nc(NCc2cccc(Cl)c2Cl)c2cn[nH]c2n1`, for which, in [4], the Activity amounted to 86%.

As for `Nc1ncc(C(=O)N(Cc2ccccc2)Cc2ccccc2)o1`, the Ki was 5 µM in test [5] and 44 µM in [11]. For the same compound, the Kb in test [6] came out at 2 ×10⁵ /M. Also, the MIC in test [7] was more than 64 µg/mL; in test [8], more than 64 µg/mL; in [9], more than 64 µg/mL; in test [3], more than 200 µg/mL. The inhibition result in test [12] is “Active”. Further, the Activity in test [2] stood at 43%.

As for `Clc1ccc(CN(Cc2ccccc2)c2ncnc3[nH]cnc23)cc1`, in test [13], the Activity turned out to be 110%.

As to `Nc1nc(NCc2c(F)cccc2Cl)c2cn[nH]c2n1`, the Activity in test [4] turned out to be 84%.

Consider `Nc1nnc(P(=O)(c2ccccc2)c2ccccc2)s1`, for which the Activity in test [4] is 95%.

Turning to `Nc1nc(NCc2ccc(Cl)cc2Cl)c2cn[nH]c2n1`, the MIC in test [7], in test [8] and in test [9] was more than 64 µg/mL each time. Further, the inhibition result in test [14] is “Active”. Also, the Activity in test [4] was 69%. Besides, the affinity in test [11], expressed as Ki, was 22 µM.

For the compound `Nc1nc(NCc2ccc(Cl)cc2Cl)c2nc[nH]c2n1`, in [4], the Activity was found to be 85%.

In the case of `CN(C(=O)Cn1c(-c2nonc2N)nc2ccccc21)c1ccccc1`, the Activity in test [4] was 116%.

Regarding `Clc1cccc(Cl)c1CN(Cc1ccccc1)c1ncnc2[nH]cnc12`, the Activity in test [13] came out at 94%.

As for `Cc1ccc(F)c(CNc2nc(N)nc3[nH]ncc23)c1F`, in test [4], the Activity came out at 79%.

In the case of `Nc1nc(NCc2ccc(F)cc2F)c2cn[nH]c2n1`, in [4], the Activity was found to be 93%.

As to `Nc1nc(NCc2ccc(Cl)s2)c2cn[nH]c2n1`, in test [4], the Activity stood at 74%.

With `Nc1ncc(C(=O)NCc2ccc3[nH]ccc3c2)o1`, the Activity in test [2] worked out at 79%. Moreover, the MIC in test [3] was more than 200 µg/mL.

For `O=C(c1cnc(O)cn1)N(Cc1cccs1)CC1CCCO1` (stereo unspecified), the Activity in [4] was 93%.

For the compound `Nc1nc(SCc2ccc(Cl)cc2Cl)c2nc[nH]c2n1`, the MIC in [7], in test [8] and in test [9] was more than 64 µg/mL throughout. Also, the inhibition entry in test [14] is “Active”. In [4], the Activity was 71%. For the same compound, the Ki in [11] is 35 µM.

Regarding `Nc1nonc1-c1nc2ccccc2n1CC(=O)Nc1ccccc1`, the Activity in [4] was 89%.

For the compound `O=C(c1ccc(O)nc1)N(Cc1ccco1)Cc1cccs1`, the Activity in test [4] came out at 93%.

For the compound `Nc1ncc(C(=O)N(Cc2cc(Br)cc(Br)c2)Cc2ccc3[nH]ccc3c2)o1`, the MIC in [7] was more than 64 µg/mL; in test [8], more than 64 µg/mL; in [9], more than 64 µg/mL; in [3] it was more than 200 µg/mL. Besides, the inhibition result in test [14] was “Active”. In addition, the Activity in test [4] is 44%. The compound also gave a Ki in test [11] of 2.9 µM.

Turning to `Nc1ncc(C(=O)N(Cc2ccccc2)Cc2ccccc2)s1`, the Activity in test [2] was found to be 80%. Also, the MIC in test [3] was more than 200 µg/mL.

`Cc1nc(N)sc1C(=O)N(Cc1ccccc1)Cc1ccccc1`: the Activity in test [2] came out at 82%. The MIC in test [3] was more than 200 µg/mL.

With `CCCCN(Cc1ccccc1)C(=O)c1cnc(N)o1`, in test [2], the Activity was 75%. In addition, in [3], the MIC was more than 200 µg/mL.

Turning to `Cc1ccc(-n2nnnc2-c2cn[nH]c2-c2cccc(C)c2)cc1`, the Activity in test [4] amounted to 92%.

Take `Nc1nc(NCc2ccc(Cl)c(Cl)c2)c2nc[nH]c2n1`: in test [4], the Activity stood at 83%.
